Here are results for ten compounds from ChEMBL document CHEMBL1144928, “Antimalarial activity of novel 1,2,5,6-tetraoxacycloalkanes and 1,2,5-trioxacycloalkanes” (J Med Chem, 2003).

The structures appear in SMILES notation. Bounds are passed on as bounds.

The term EC50 denotes the concentration that produces a half-maximal response. Low values mean an effect from little substance, high ones a need for much substance. As usually defined, the ED50 is the dose at which the effect has come halfway, by size or by number of responders. Low values mean an effect at a small dose, high ones a need for a large dose.

Experiment [1] in a line: (§1) Selectivity index was determined. The experiment is classed as functional. The method in brief: (§2)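 Selectivity was calculated as the mean EC50 for FM3A cells divided by the mean EC50 for P. falciparum FCR-3.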
Experiment [2] concerns Plasmodium falciparum. Put plainly: In vitro antimalarial activity against Plasmodium falciparum. In kind it is functional, organism-based. Summed up:
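Tested against chloroquine-sensitive P. falciparum FCR-3 strain in culture. EC50 was determined by a previously reported protocol.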

The test system of experiment [3] is FM3A. Description: Compound was tested in vitro cytotoxicity against FM3A cell. To be noted: Mus musculus. In kind it is functional, cell-based. Summed up: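 Cytotoxicity control used mouse mammary tumor FM3A cells in culture. The 50% inhibitory concentration (EC50) was determined by a previously reported protocol.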
Experiment [4] relates to Mus musculus. Put plainly: Compound was tested in vitro Antimalarial activity against Plasmodium berghei in infected mice (Mus musculus) administered intraperitoneally. To be noted: ip. The experiment is classed as functional. The method in brief:
(§3)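 Mice infected with P. berghei NK 65 strain, in groups of five, were dosed once daily on days 0–3 with a range of concentrations in olive oil. Dosing was intraperitoneal or oral.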

Experiment [5] has as its system Plasmodium falciparum. Description: In vitro antimalarial activity against […]. In kind it is functional, organism-based.
A short description of experiment [6]: as §1. The experiment is classed as functional. The method in brief: as §2
The source holds these as a separate data set.

In experiment [7] the test system is Mus musculus. Description: Compound was tested in vitro Antimalarial activity against Plasmodium berghei in infected mice (Mus musculus) administered per orally. The experiment is classed as functional. The settings on record: po. The method in brief:
as §3

The compound `c1ccc(C2OOC3C4CCC(C4)C3(c3ccccc3)OO2)cc1` (stereo unspecified) had a Selectivity in experiment [1] of 9. The half-maximal effective concentration (EC50) is 1.5 µM in experiment [2] and 13 µM in experiment [3].
In experiment [4], `c1ccc(C23OOC(C4CCCCC4)OOC2C2CCC3C2)cc1` (stereo unspecified) came in with an ED50 of 70 mg/kg and an ED90 of more than 100 mg/kg. This compound also returned a concentration for a half-maximal effect (EC50) in experiment [5] of 0.21 µM. The compound also showed a Selectivity in experiment [1] of 52.
In experiment [1], `c1ccc(C23OOC4(CCCCC4)OOC2C2CCC3C2)cc1` (stereo unspecified) [TETRACYCLOALKANES] came in with a Selectivity of 24. Moreover, the EC50 in experiment [2] is 0.45 µM; in experiment [3] it was 11 µM.
In experiment [1], `Fc1ccc(C2OOC3C4CCC(C4)C3(c3ccccc3)OO2)cc1` (stereo unspecified) had a Selectivity of 11. Besides, the results for the concentration for a half-maximal effect (EC50) in experiment [2] and in experiment [3] were 1 µM and 11 µM, respectively.
`CC1(C2OOC3C4CCC(C4)C3(c3ccccc3)OO2)CCCC1` (stereo unspecified) gave a Selectivity in experiment [1] of 45. For the same compound, the concentration for a half-maximal effect (EC50) in experiment [2] was determined as 0.13 µM; in experiment [3], 5.9 µM.
In turn, `CC1(CI)CCOC2(c3ccccc3)C3CCC(C3)C2OO1` (stereo unspecified) yielded a Selectivity in experiment [1] of 3000. Further, the 50% effective concentration (EC50) in experiment [2] came out at 0.005 µM; in experiment [3] it was 15 µM.
On to `c1ccc(C23OOCCCOOC2C2CCC3C2)cc1` (stereo unspecified), for which the EC50 in experiment [6] amounted to 237 µM; in experiment [2], 0.19 µM; in experiment [3] it was 45 µM. Besides, the median effective dose (ED50) in experiment [4] was 13 mg/kg; in experiment [7], more than 100 mg/kg. In experiment [4], the ED90 is 50 mg/kg.
For `CC1(CI)COC2(c3ccccc3)C3CCC(C3)C2OO1` (stereo unspecified), the Selectivity in experiment [1] was 11. For the same compound, the EC50 in experiment [2] came out at 1 µM; in experiment [3] it was 11 µM.
In experiment [1], `CC1(CI)CCOOC2(c3ccccc3)C3CCC(C3)C2OO1` (stereo unspecified) came in with a Selectivity of 73. The EC50 in experiment [2] is 0.15 µM; in experiment [3], 11 µM.
In experiment [4], `C[C@@H]1CC[C@H]2[C@@H](C)C(=O)O[C@@H]3O[C@@]4(C)CC[C@@H]1[C@]32OO4` [ARTEMISININ] gave a 50% effective dose (ED50) of 5.4 mg/kg and an ED90 of 13 mg/kg. In experiment [7], this compound registered an ED50 of 32 mg/kg and an ED90 of 89 mg/kg. Also, in experiment [1], the Selectivity came to 1000.
